The values below come from ChEMBL document CHEMBL1142211 (Antimicrob Agents Chemother, 2007).

≈ marks a conversion by molar mass, not a printed value. Calls of active or inactive are those of the source.

One may read the Cmax as the highest concentration seen after dosing. In general, AUC(0-inf) refers to the area under the concentration-time curve extrapolated to infinity. Broadly, the half-life is how long it takes for the measured level to halve. A higher half-life goes with slow decline. For orientation: fraction unbound means the share of the substance not bound to proteins or other matrix. Usually LD50 stands for the dose expected to kill half of the subjects tested. A lower LD50 goes with greater toxicity.

The test system of data set [1] is Mycobacterium tuberculosis. Description: Bactericidal activity in Mycobacterium tuberculosis H37Rv on day 14. Type of data set: functional, organism-based. The method in brief: (§1)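 H37Rv broth cultures were incubated with a range of drug concentrations. Viable CFU were counted by plating on Middlebrook 7H11 agar after 1, 7 and 14 days. Bactericidal effect is calculated against the initial inoculum before drug addition, as the mean of triplicates.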

The test system of data set [2] is Mycobacterium tuberculosis. Description: Antimicrobial activity against Mycobacterium tuberculosis H37Rv in 7H9 broth. Type of data set: functional. The method, boiled down:
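Broth microdilution against H37Rv over 256 to 0.01 mg/liter. MIC is the lowest concentration with no visible turbidity.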

A short description of data set [3]: Cmax in BALB/c mouse at 37.5 to 2400 mg/kg, po. The arrangement: dose 37.5-2400 mg/kg, route oral. Type of data set: ADME, organism-based. Particulars: in vivo. The method in brief: (§2)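 Uninfected mice received single ascending oral gavage doses as suspensions in 0.25% (wt/vol) carboxymethylcellulose at 10 ml/kg. Plasma was taken by retro-orbital puncture from 0.08 to 50 h after dosing, with 3 animals per time point. Drug was measured by HPLC-UV or LCMS, and parameters were derived by noncompartmental analysis.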

Data set [4] deals with Mycobacterium tuberculosis. Put plainly: Antimicrobial activity against Mycobacterium tuberculosis H37Rv infected in mouse J774A.1 macrophages. The format is functional. The method in brief:
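J774A.1 macrophages were infected with H37Rv (MOI 1:8, macrophage:bacilli) and exposed to drug at 32 to 0.5 mg/liter for 3 days. Intracellular MIC is the minimal concentration giving a static effect after 3 days. Efficacy is the log10 CFU/ml reduction over the assay period.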

Data set [5] concerns Mycobacterium tuberculosis. Description: Bactericidal activity in Mycobacterium tuberculosis H37Rv on day 1. Type of data set: functional, organism-based. The method, boiled down:
as §1

Data set [6] concerns Mycobacterium tuberculosis. Description: Bactericidal activity in Mycobacterium tuberculosis H37Rv on day 7. The format is functional. The method, boiled down:
as §1

The nature of data set [7]: AUC(0-infinity) in BALB/c mouse at 37.5 to 2400 mg/kg, po. Type of data set: ADME, organism-based. The arrangement: dose 37.5-2400 mg/kg, route oral. Particulars: plasma. The method in brief: as §2
Data set [8] has as its system Mycobacterium tuberculosis. Description: Antimicrobial activity against Mycobacterium tuberculosis […] on day 7. Type of data set: functional. The method, boiled down: as §1
Data set [9] is described as follows: Half life in BALB/c mouse at 5 to 1000 mg/kg, po. Type of data set: ADME, organism-based. The arrangement: dose 5-1000 mg/kg, route oral. Particulars: in vivo. The method in brief: as §2
Data set [10] in a line: Cmax in BALB/c mouse at 5 to 1000 mg/kg, po. The arrangement: dose 5-1000 mg/kg, route oral. Type of data set: ADME, organism-based. Particulars: in vivo. The method in brief: as §2
For data set [11], the system named is Mycobacterium tuberculosis. Put plainly: Reduction of Mycobacterium tuberculosis H37Rv in orally dosed BALB/c mouse lung. The format is functional. The method, boiled down: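 BALB/c mice were infected by low-dose aerosol with H37Rv. Oral dosing started 4 weeks later and ran for 4 weeks (3 weeks for one agent), using fractionated regimens with 3 mice per regimen and saline controls. Lungs were homogenized 24 h after the end of treatment and plated on 7H11 agar with 10% ADC at 37°C in 5% CO2 for 3 weeks. The read-out is log10 CFU/lung.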

Data set [12] concerns Mus musculus. Description: Drug level in Mycobacterium tuberculosis infected BALB/c mouse model at 31 to 50000 mg/kg, po. Type of data set: ADME, organism-based. The arrangement: dose 31-50000 mg/kg, route oral. Particulars: in vivo.
The subject of data set [13] is Mycobacterium tuberculosis. Put plainly: Ratio of fraction Cmax in Mycobacterium tuberculosis infected BALB/c mouse to MIC in Mycobacterium tuberculosis infected BALB/c mouse model at 31 to 50000 mg/kg, po. The format is functional. Particulars: dose mg/kg 31-50000. The method, boiled down:
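Unbound peak plasma level was divided by broth MIC. […] It was converted to free drug by a Boltzman fit of equilibrium-dialysis mouse plasma binding. Values for the fractionated regimens given to aerosol-infected mice were estimated from the dose–fCmax/MIC relationship.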

Data set [14] is described as follows: AUC(0-infinity) in BALB/c mouse at 5 to 1000 mg/kg, po. Type of data set: ADME, organism-based. The arrangement: dose 5-1000 mg/kg, route oral. Particulars: plasma. The method in brief:
as §2

Data set [15] is described as follows: Ratio of fraction AUC in Mycobacterium tuberculosis infected BALB/c mouse to MIC in Mycobacterium tuberculosis infected BALB/c mouse model at 31 to 50000 mg/kg, po. Type of data set: functional. Particulars: dose mg/kg 31-50000. The method, boiled down:
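Estimated from oral single-ascending-dose PK in uninfected BALB/c mice (gavage, 0.25% CMC suspension; plasma sampled 0.08–50 h, 3 mice/time point; HPLC-UV/LCMS). Total AUC0-∞ was made unbound using a protein-binding fit from mouse-plasma equilibrium dialysis, then divided by broth MIC over 576 h/24 h (SPX: 432 h/24 h). Values were interpolated from dose relationships for dose-fractionation regimens in aerosol-infected mice.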

Data set [16] is described as follows: Fraction unbound ligand in mouse plasma at 0.01 to 50 mg/litre. Type of data set: ADME, cell-free. The method in brief:
(§3)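 Mouse plasma protein binding was measured by equilibrium dialysis across cellulose acetate membranes (12,000 to 14,000 MW cutoff). Drug was quantified by HPLC-UV or LCMS. Each concentration was run in duplicate and the mean reported.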

Data set [17] relates to Mus musculus. Description: Drug level in Mycobacterium tuberculosis infected BALB/c mouse model at 38 to 19000 mg/kg, po. The format is ADME, organism-based. The arrangement: dose 38-19000 mg/kg, route oral. Particulars: in vivo.
Data set [18] can be described thus: Cmax in BALB/c mouse at 6 to 400 mg/kg, po. Particulars: in vivo. Type of data set: ADME, organism-based. The arrangement: dose 6-400 mg/kg, route oral. The method, boiled down:
as §2

In data set [19] the test system is Plasma. Put plainly: Fraction unbound ligand in mouse plasma at 0.01 to 10 mg/litre. Type of data set: ADME, cell-free. The method in brief: as §3
Data set [20] can be described thus: AUC(0-infinity) in BALB/c mouse at 6 to 400 mg/kg, po. Type of data set: ADME, organism-based. The arrangement: dose 6-400 mg/kg, route oral. Particulars: plasma. The method, boiled down:
as §2

Data set [21] is described as follows: Toxicity in Mycobacterium tuberculosis infected BALB/c mouse model at 225 to 115000 mg/kg, po. Type of data set: organism-based. The arrangement: dose 225-115000 mg/kg, route oral. Particulars: in vivo.
The nature of data set [22]: Ratio of fraction Cmax in Mycobacterium tuberculosis infected BALB/c mouse to MIC in Mycobacterium tuberculosis infected BALB/c mouse model at 225 to 115000 mg/kg, po. Type of data set: ADME, organism-based. The arrangement: dose 225-115000 mg/kg, route oral. Particulars: in vivo. The method, boiled down:
(§4)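 Free Cmax and free AUC were derived from single-dose mouse plasma PK after conversion to unbound concentrations using each agent's binding equation, then divided by the broth MIC. Values for the fractionation regimens were estimated from the dose relationship.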

The nature of data set [23]: Half life in BALB/c mouse at 37.5 to 2400 mg/kg, po. The format is ADME, organism-based. The arrangement: dose 37.5-2400 mg/kg, route oral. Particulars: in vivo.
For data set [24], the system named is Mus musculus. Put plainly: Drug level in Mycobacterium tuberculosis infected BALB/c mouse model at 225 to 115000 mg/kg, po. The format is ADME, organism-based. The arrangement: dose 225-115000 mg/kg, route oral. Particulars: in vivo.
A short description of data set [25]: Ratio of fraction AUC in Mycobacterium tuberculosis infected BALB/c mouse to MIC in Mycobacterium tuberculosis infected BALB/c mouse model at 225 to 115000 mg/kg, po. Type of data set: ADME, organism-based. The arrangement: dose 225-115000 mg/kg, route oral. Particulars: in vivo. The method, boiled down:
as §4

In the case of `O=C(O)c1cn(C2CC2)c2cc(N3CCNCC3)c(F)cc2c1=O` [CIPROFLOXACIN], the outcome in [1] and in data set [5] was Active. In addition, the MIC turned out to be 0.5 µg/mL (≈ 1.51 µM) in data set [2] and 4 µg/mL (≈ 12.1 µM) in data set [4]. Besides, the Cmax in [3] stood at 1200 ng/mL. Also, the log10CFU/ml is on record as 3.2 in data set [6] and 3 in data set [8]. This compound gave an AUC(0-inf) in [7] of 29000 ng·h/mL.
Regarding `C[C@@H]1CN(c2c(F)c(N)c3c(=O)c(C(=O)O)cn(C4CC4)c3c2F)C[C@H](C)N1` [SPARFLOXACIN], the outcome in data set [1], in data set [5] and in data set [6] was Active. Also, the half-life in data set [9] was 9.8 h. Also, the concentration in data set [10] peaked (Cmax) at 750 ng/mL. Also, the Log10 cfu in [11] was 1.4. In data set [12], the “T>MIC” value is listed as 10%. The results for the MIC in data set [2] and in data set [4] were 0.1 µg/mL (≈ 0.255 µM) and 2 µg/mL (≈ 5.1 µM), respectively. Besides, the Ratio in data set [13] is 4. In data set [14], this compound returned an AUC(0-inf) of 43000 ng·h/mL. Also, the RatioAUC/MIC in data set [15] is recorded as 3. In data set [16], this compound displayed a fraction unbound of 0.26. The log10CFU/ml in [8] worked out at 3.
For `COc1c(N2C[C@@H]3CCCN[C@@H]3C2)c(F)cc2c(=O)c(C(=O)O)cn(C3CC3)c12` [MOXIFLOXACIN], the “T>MIC” value in data set [17] was found to be 0%. Besides, the outcome in data set [1], in [5] and in [6] was Active. For the same compound, in data set [11], the Log10 cfu stood at 3.2. Further, the maximum concentration (Cmax) in data set [18] was determined as 380 ng/mL. The MIC in [2] turned out to be 0.5 µg/mL (≈ 1.25 µM); in data set [4] it was 1 µg/mL (≈ 2.49 µM). The compound further came in with a Fu in [19] of 0.077. In addition, in data set [20], the AUC(0-inf) was 25000 ng·h/mL. The log10CFU/ml in data set [8] is on record as 3.
Take `CC1COc2c(N3CCN(C)CC3)c(F)cc3c(=O)c(C(=O)O)cn1c23` (configuration not stated) [OFLOXACIN]: the outcome in [1], in data set [5] and in data set [6] was Active. In data set [21], this compound had an LD50 of 3000 mg/kg. The same compound returned a Log10 cfu in [11] of 1.5. The Ratio in data set [22] is 1. Moreover, the results for the MIC in data set [2] and in [4] were 0.5 µg/mL (≈ 1.38 µM) and 2 µg/mL (≈ 5.53 µM), respectively. In data set [3], this compound registered a Cmax of 1700 ng/mL. In data set [23], this compound had a half-life of 4.93 h. Moreover, in [24], the “T>MIC” value was 0%. Moreover, the RatioAUC/MIC in data set [25] is recorded as 2. Besides, the AUC(0-inf) in data set [7] was 29000 ng·h/mL. In [8], this compound gave a log10CFU/ml of 3.
